Laboratory results published in ChEMBL document CHEMBL1287664, “Synthesis and biological analysis of prostate-specific membrane antigen-targeted anticancer prodrugs” (J Med Chem, 2010).
pIC50: −log10 of the molar value. Calls of active or inactive are those of the source. The rule behind the calls is not given here.

What was measured:
LNCaP [1] = assay: Cytotoxicity against human LNCAP cells; assay type: functional, cell-based
Procedure, shortened: (§1)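 LNCaP cells (RPMI 1640, 10% heat-inactivated FBS) were seeded at 50000 cells/well and grown 48 h to monolayers. They were pulsed 2 h at 37 °C with drug (free drugs in DMSO; conjugates in saline, ± 100-fold excess PMPA), then chased 66 h drug-free. Cells were labelled 4 h with [3H]-thymidine, TCA-precipitated, NaOH-solubilised and scintillation-counted. IC50 came from % incorporation vs log concentration.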

LNCaP [2] = assay: Cytotoxicity against human LNCAP cells after 2 hrs by [3H]thymidine incorporation assay in presence of 100-fold […]; assay type: functional, cell-based
Procedure, shortened: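 LNCaP monolayers (50000 cells/well, 48 h) received 100-fold excess PMPA to block PSMA sites before the saline-dissolved DUPA conjugate was added. Exposure was 2 h at 37 °C, followed by 66 h in drug-free medium. Viability was read as [3H]-thymidine incorporation (1 mCi/mL, 4 h), TCA-precipitated and scintillation-counted. IC50 came from incorporation versus log concentration.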

[3] = target: Glutamate carboxypeptidase 2 (Homo sapiens) (UniProt Q04609); assay: Displacement of DUPA-99mTc from human prostate-specific membrane antigen in LNCaP cells assessed as relative binding affinity after 2 hrs at 37 degC; assay type: cell-based
LNCaP [4] = assay: Cytotoxicity against human LNCAP cells after 2 hrs by [3H]thymidine incorporation assay; assay type: functional, cell-based
Procedure, shortened: (§2)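 LNCaP cells were seeded at 50000 cells/well and grown to monolayers over 48 h. They were exposed to increasing drug concentrations for 2 h at 37 °C, then kept in drug-free medium for 66 h. [3H]-thymidine (1 mCi/mL) was added for 4 h. Cells were TCA-precipitated (5%, 10 min), dissolved in 0.25 N NaOH and scintillation-counted. IC50 came from % incorporation versus log concentration.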

LNCaP [5] = assay: Cytotoxicity against human LNCAP cells at 100 pM to 1 uM; assay type: functional, cell-based; procedure, shortened: as §1
LNCaP [6] = assay: Cytotoxicity against human LNCAP cells at 100 pM to 1 uM after 2 hrs by [3H]thymidine incorporation assay; assay type: functional, cell-based; procedure, shortened: as §2

Chain of Glutamate carboxypeptidase 2 (Homo sapiens) (Q04609 whole entry, looked up): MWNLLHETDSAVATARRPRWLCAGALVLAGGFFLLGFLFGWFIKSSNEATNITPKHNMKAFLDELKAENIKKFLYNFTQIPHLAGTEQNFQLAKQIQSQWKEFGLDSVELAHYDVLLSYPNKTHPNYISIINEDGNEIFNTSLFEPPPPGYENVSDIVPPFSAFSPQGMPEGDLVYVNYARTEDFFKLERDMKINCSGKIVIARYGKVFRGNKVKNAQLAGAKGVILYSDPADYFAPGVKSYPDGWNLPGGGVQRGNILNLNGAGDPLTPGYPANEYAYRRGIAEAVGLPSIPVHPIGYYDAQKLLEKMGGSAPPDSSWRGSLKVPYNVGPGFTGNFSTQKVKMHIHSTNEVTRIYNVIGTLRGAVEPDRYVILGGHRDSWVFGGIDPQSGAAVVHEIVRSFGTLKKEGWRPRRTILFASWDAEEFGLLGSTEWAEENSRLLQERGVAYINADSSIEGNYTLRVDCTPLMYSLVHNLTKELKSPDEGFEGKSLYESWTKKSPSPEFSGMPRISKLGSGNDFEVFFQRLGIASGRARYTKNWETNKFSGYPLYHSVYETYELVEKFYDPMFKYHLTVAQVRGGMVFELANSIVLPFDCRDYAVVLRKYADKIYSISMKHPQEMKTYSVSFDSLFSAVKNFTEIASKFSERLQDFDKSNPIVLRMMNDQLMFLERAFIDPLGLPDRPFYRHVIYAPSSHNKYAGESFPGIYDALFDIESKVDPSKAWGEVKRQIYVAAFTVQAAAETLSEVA

Q: `CC(=O)O[C@H]1C(=O)[C@@]2(C)[C@H]([C@H](OC(=O)c3ccccc3)[C@]3(O)C[C@H](OC(=O)[C@H](O)[C@@H](NC(=O)c4ccccc4)c4ccccc4)C(C)=C1C3(C)C)[C@]1(OC(C)=O)CO[C@@H]1C[C@@H]2O` [PACLITAXEL] was tested. Which pIC50 (LNCaP [1]; Homo sapiens, LNCaP) did it give?
A: Its pIC50 is 7.65.

Q: For `CC[C@]1(O)CCN2CCc3c([nH]c4ccccc34)[C@](C(=O)OC)(c3cc4c(cc3OC)N(C)[C@@H]3[C@](O)(C(=O)NNC(=O)OCCSSC[C@H](NC(=O)[C@H](CC(=O)O)NC(=O)[C@@H](N)CNC(=O)[C@H](Cc5ccccc5)NC(=O)[C@H](Cc5ccccc5)NC(=O)CCCCCCNC(=O)CC[C@H](NC(=O)N[C@H](CCC(=O)O)C(=O)O)C(=O)O)C(=O)O)[C@@H](O)[C@@]5(CC)C=CCN6CC[C@@]43[C@@H]65)CC1C2` (some centres undefined), which Activity (LNCaP [2]) is on record?
A: The Activity was “inactive”.

Q: And the RBA [3]?
A: Its RBA is 25%.

Q: And the pIC50 (LNCaP [4])?
A: Its pIC50 is 7.51.

Q: How did the pIC50 (LNCaP [4]) turn out when `CC[C@H](C)[C@H](NC(=O)[C@H]1CCCCN1C)C(=O)N(COC(=O)CC(C)C)[C@H](C[C@@H](OC(C)=O)c1nc(C(=O)N[C@@H](Cc2ccc(C)cc2)C[C@H](C)C(=O)NNC(=O)OCCSSC[C@@H](NC(=O)[C@H](Cc2ccccc2)NC(=O)[C@H](CC(=O)O)NC(=O)CC[C@H](NC(=O)CC[C@H](NC(=O)N[C@@H](CCC(=O)O)C(=O)O)C(=O)O)C(=O)O)C(=O)O)cs1)C(C)C` was run?
A: The pIC50 was 8.30.

Q: `CC[C@]1(O)C[C@@H]2CN(CCc3c([nH]c4ccccc34)[C@@](C(=O)OC)(c3cc4c(cc3OC)N(C)[C@H]3[C@@](O)(C(N)=O)[C@H](O)[C@]5(CC)C=CCN6CC[C@]43[C@@H]65)C2)C1` [VINDESINE] was tested. Which pIC50 (LNCaP [1]; Homo sapiens, LNCaP) did it give?
A: The pIC50 was 8.02.

Q: `C[S+]([O-])c1ccc(-c2nc(-c3ccc(F)cc3)c(-c3ccncc3)[nH]2)cc1` (centres undefined) was tested. Which Activity (LNCaP [5]) did it give?
A: The Activity was “inactive”.

Q: Which Activity (LNCaP [5]) does the source give for `CO[C@@H]1C[C@@H](C[C@H]2CC[C@H](C)[C@H]([C@@H](C)C(=O)O)O2)O[C@]2(O[C@](C)([C@H]3CC[C@@](C)([C@@H]4O[C@@H]([C@H]5O[C@@](O)(CO)[C@H](C)C[C@@H]5C)C[C@@H]4C)O3)C[C@H]2C)[C@@H]1C` here?
A: Its Activity is “inactive”.

Q: `CC[C@]1(O)C[C@@H]2CN(CCc3c([nH]c4ccccc34)[C@@](C(=O)OC)(c3cc4c(cc3OC)N(C)[C@H]3[C@@](O)(C(=O)NN)[C@H](O)[C@]5(CC)C=CCN6CC[C@]43[C@@H]65)C2)C1` [DESACETYLVINBLASTINEHYDRAZIDE] was tested. Which pIC50 (LNCaP [1]; Homo sapiens, LNCaP) did it give?
A: Its pIC50 is 7.91.

Q: With `CC[C@H](C)[C@H](NC(=O)[C@H]1CCCCN1C)C(=O)N(COC(=O)CC(C)C)[C@H](C[C@@H](OC(C)=O)c1nc(C(=O)N[C@@H](Cc2ccc(C)cc2)C[C@H](C)C(=O)O)cs1)C(C)C` [TUBULYSIN] as the molecule, how does the pIC50 (LNCaP [1]; Homo sapiens, LNCaP) read?
A: Its pIC50 is 8.60.

Q: For `C[C@]12C=CC(=O)C=C1CC[C@@H]1[C@@H]2[C@@H](O)C[C@@]2(C)[C@H]1CC[C@]2(O)C(=O)CO`, which Activity (LNCaP [5]) is on record?
A: Its Activity is “inactive”.

Q: How did the Activity (LNCaP [2]) turn out when `CC[C@H](C)[C@H](NC(=O)[C@H]1CCCCN1C)C(=O)N(COC(=O)CC(C)C)[C@H](C[C@@H](OC(C)=O)c1nc(C(=O)N[C@@H](Cc2ccc(C)cc2)C[C@H](C)C(=O)NNC(=O)OCCSSC[C@H](NC(=O)[C@H](CC(=O)O)NC(=O)[C@@H](N)CNC(=O)[C@H](Cc2ccccc2)NC(=O)[C@H](Cc2ccccc2)NC(=O)CCCCCCNC(=O)CC[C@H](NC(=O)N[C@H](CCC(=O)O)C(=O)O)C(=O)O)C(=O)O)cs1)C(C)C` was run?
A: Its Activity is “inactive”.

Q: And the RBA [3]?
A: Its RBA is 26%.

Q: What about the pIC50 (LNCaP [4]) of the same molecule?
A: Its pIC50 is 8.22.

Q: `CC1=C[C@H]2O[C@@H]3C[C@H]4OC(=O)/C=C\C=C\C(=O)OCC[C@@H](C)[C@H](O)C(=O)OC[C@@]2(CC1)[C@]4(C)[C@]31CO1` [VERRUCARIN A] was tested. Which pIC50 (LNCaP [1]; lncap) did it give?
A: The pIC50 was 8.48.

Q: Which Activity (LNCaP [5]) does the source give for `OCCC#Cc1nc(-c2ccc(F)cc2)c(-c2ccncc2)n1CCCc1ccccc1` here?
A: Its Activity is “inactive”.

Q: How did the pIC50 (LNCaP [1]; Homo sapiens, LNCaP) turn out when `COc1cccc2c1C(=O)c1c(O)c3c(c(O)c1C2=O)C[C@@](O)(C(=O)CO)C[C@@H]3O[C@H]1C[C@H](N)[C@H](O)[C@H](C)O1` [DOXORUBICIN] was run?
A: Its pIC50 is 7.11.

Q: For `COC[C@H]1OC(=O)c2coc3c2[C@@]1(C)C1=C(C3=O)[C@@H]2CCC(=O)[C@@]2(C)C[C@H]1OC(C)=O`, which Activity (LNCaP [5]) is on record?
A: The Activity was “inactive”.

Q: How did the Activity (LNCaP [5]) turn out when `CC[C@@]1(O)C(=O)OCc2c1cc1n(c2=O)Cc2cc3ccccc3nc2-1` was run?
A: Its Activity is “inactive”.

Q: How did the Activity (LNCaP [5]) turn out when `C=C1[C@@H]2CCC3[C@@](CC[C@@H]4[C@H](C(=O)O)C[C@@H](O[C@@H]5O[C@H](CO)[C@@H](OS(=O)(=O)O)[C@H](OS(=O)(=O)O)[C@H]5OC(=O)CC(C)C)C[C@@]34C)(C2)[C@@H]1O` (some centres undefined) was run?
A: Its Activity is “inactive”.

Q: `CC1=C[C@H]2O[C@@H]3C[C@H]4OC(=O)/C=C/C=C/C(=O)OCC[C@@H](C)[C@H](OC(=O)OCCSSC[C@H](NC(=O)[C@H](CC(=O)O)NC(=O)[C@@H](N)CNC(=O)[C@H](Cc5ccccc5)NC(=O)[C@H](Cc5ccccc5)NC(=O)CCCCCCNC(=O)CC[C@H](NC(=O)N[C@H](CCC(=O)O)C(=O)O)C(=O)O)C(=O)O)C(=O)OC[C@@]2(CC1)[C@]4(C)[C@]31CO1` was tested. Which RBA [3] did it give?
A: Its RBA is 34%.

Q: And the Activity (LNCaP [6])?
A: Its Activity is “inactive”.

Q: `C[n+]1ccc(-c2cc[n+](C)cc2)cc1` was tested. Which Activity (LNCaP [5]) did it give?
A: The Activity was “inactive”.

Q: `CC[C@H](C)[C@H](NC(=O)[C@H]1CCCCN1C)C(=O)N(COC(=O)CC(C)C)[C@H](C[C@@H](OC(C)=O)c1nc(C(=O)N[C@@H](Cc2ccc(C)cc2)C[C@H](C)C(=O)NNC(=O)OCCSSC[C@H](NC(=O)[C@H](Cc2ccccc2)NC(=O)[C@H](Cc2ccccc2)NC(=O)CCCCCCCNC(=O)CC[C@H](NC(=O)N[C@H](CCC(=O)O)C(=O)O)C(=O)O)C(=O)O)cs1)C(C)C` was tested. Which pIC50 (LNCaP [4]) did it give?
A: The pIC50 was 7.62.
